Where two headings read alike, the source gives them in different places.
Columns and labels:
[1] = test system: panel of approximately sixty human tumor cell lines; assay: NCI one-dose primary anticancer assay; format: cell-based; details: for anticancer activity in words / number of cell lines against which the compound was effective: 1 dose 10 μM; for activity at 10 µM: Homo sapiens, 60 cell, 48 h
How it was run: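 NCI DTP single-dose screen on approximately sixty human tumor cell lines from nine cancer types. Test compound added at 10⁻⁵ M and cultures incubated 48 h. End point by sulforhodamine B protein staining, read spectrophotometrically. Result expressed as percent growth of treated cells relative to untreated control cells.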

SARS CoV Urbani = assay: microbe, parasite or virus in culture; format: cell-based, SARS coronavirus; details: for EC50: Severe acute respiratory syndrome coronavirus
[2] = test system: Flu A (H5N1) Duck/MN/1525/81; format: cell-based
[3] = test system: four strains of influenza virus; assay: Primary antiviral assay, influenza strains taken together; format: cell-based
[4] = test system: Leukemia subpanel tumor cell lines; assay: NCI five-dose anticancer assay; format: cell-based, human; details: for GI50: Homo sapiens; for TGI: Leukemia subpanel average, five concentrations
How it was run: (§1)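 Approximately sixty human tumor cell lines from nine cancer types, tested by the NCI DTP protocol. Test compound given at five 10-fold dilutions (100, 10, 1, 0.1, 0.01 μM) with 48 h continuous exposure. SRB protein staining read spectrophotometrically at time zero, in untreated control and in treated wells. […] MG_MID averages each parameter over all cell lines.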

[5] = test system: NSC lung cancer cell lines; assay: NCI five-dose anticancer assay; format: cell-based, human; details: 48 h; for GI50: Homo sapiens; for TGI: NSC lung cancer subpanel average, five concentrations
How it was run: as §1

Colon cancer cell lines = assay: NCI five-dose anticancer assay; format: cell-based, human; details: 48 h; for TGI: Colon cancer subpanel average, five concentrations; for GI50: Homo sapiens
How it was run: as §1

CNS cancer cell lines = assay: NCI five-dose anticancer assay; format: cell-based, human; details: 48 h; for TGI: CNS cancer subpanel average, five concentrations; for GI50: Homo sapiens
How it was run: as §1

Melanoma cell lines = assay: NCI five-dose anticancer assay; format: cell-based, human; details: 48 h; for GI50: Homo sapiens; for TGI: Melanoma subpanel average, five concentrations
How it was run: as §1

[6] = test system: Ovarian cancer cell lines; assay: NCI five-dose anticancer assay; format: cell-based, human; details: 48 h; for GI50: Homo sapiens; for TGI: Ovarian cancer subpanel average, five concentrations
How it was run: as §1

Renal cancer cell lines = assay: NCI five-dose anticancer assay; format: cell-based, human; details: 48 h; for GI50: Homo sapiens; for TGI: Renal cancer subpanel average, five concentrations
How it was run: as §1

Breast cancer cell lines = assay: NCI five-dose anticancer assay; format: cell-based, human; details: 48 h; for TGI: Breast cancer subpanel average, five concentrations
How it was run: as §1

[7] = test system: panel of approximately sixty tumor cell lines; assay: NCI five-dose anticancer assay; format: cell-based; details: Homo sapiens, read-out: GI50 MG_MID
How it was run: as §1

[8] = test system: Prostate cancer cell lines; assay: NCI five-dose anticancer assay; format: cell-based; details: Homo sapiens, 48 h
How it was run: as §1

MOLT-4 = assay: NCI five-dose anticancer assay; format: cell-based, human; details: MOLT-4, Leukemia; 48 h
How it was run: as §1

HS 578T = assay: NCI five-dose anticancer assay; format: cell-based, human; details: Breast cancer, 48 h
How it was run: as §1

[9] = test system: respiratory viruses panel (Flu A (H1N1), Flu A (H3N2), Flu A (H5N1), Flu B, SARS CoV); format: cell-based
[10] = test system: Flu A (H1N1) California/07/2009; assay: Primary antiviral assay; format: cell-based
[11] = test system: Flu A (H3N2) Perth/16/2009; assay: Primary antiviral assay; format: cell-based
Flu B Florida/4/2006 = assay: Primary antiviral assay; format: cell-based
[12] = 50% effective (virus-inhibitory) concentration

Compound: COc1ccc(C2CC(c3ccc4ccccc4c3)=NN2C2SC(=O)NC2=O)cc1 (centres unmarked) [1a, 5-[5-(4-Methoxyphenyl)-3-naphthalen-2-yl-4,5-dihydropyrazol-1-yl]-thiazolidine-2,4-dione]
- anticancer activity in words [1]: did not show any activity
- activity at 10 µM ([1]; read-out: Mean growth %): 102%
- activity at 10 µM ([1]; read-out: Range of growth %): 77.5 to 114%
- SI (SARS CoV Urbani): 0
- EC50 (SARS CoV Urbani): > 23.5 µM

Compound: O=C1NC(=O)C(N2N=C(c3ccc4ccccc4c3)CC2c2ccc(Cl)cc2)S1 (centres unmarked) [1b, 5-[5-(4-Chlorophenyl)-3-naphthalen-2-yl-4,5-dihydropyrazol-1-yl]-thiazolidine-2,4-dione]
- anticancer activity in words [1]: did not show any activity
- activity at 10 µM ([1]; read-out: Mean growth %): 105%
- activity at 10 µM ([1]; read-out: Range of growth %): 74.9 to 170%
- SI (SARS CoV Urbani): 0
- EC50 (SARS CoV Urbani): > 23.2 µM

Compound: COc1ccc(C2CC(c3ccc4ccccc4c3)=NN2C2SC(=O)N(CC(=O)Nc3ccc(C)cc3)C2=O)cc1 (centres unmarked) [2a, 2-{5-[5-(4-Methoxyphenyl)-3-naphthalen-2-yl-4,5-dihydropyrazol-1-yl]-2,4-dioxothiazolidin-3-yl}-N-p-tolylacetamide]
- anticancer activity in words [1]: did not show any activity
- activity at 10 µM ([1]; read-out: Mean growth %): 99.2%
- activity at 10 µM ([1]; read-out: Range of growth %): 76.6 to 114%
- SI [2]: >16.3
- SI (SARS CoV Urbani): 0
- EC50 (SARS CoV Urbani): > 313 µM
- activity against other influenza strains, in words [3]: did not have significant activity

Compound: Cc1ccc(NC(=O)CN2C(=O)SC(N3N=C(c4ccc5ccccc5c4)CC3c3ccc(Cl)cc3)C2=O)cc1 (centres unmarked) [2b, 2-{5-[5-(4-Chlorophenyl)-3-naphthalen-2-yl-4,5-dihydropyrazol-1-yl]-2,4-dioxothiazolidin-3-yl}-N-p-tolylacetamide]
- SI (SARS CoV Urbani): 0
- EC50 (SARS CoV Urbani): > 351 µM

Compound: COc1ccc(NC(=O)CN2C(=O)SC(N3N=C(c4ccc5ccccc5c4)CC3c3ccc(Cl)cc3)C2=O)cc1 (centres unmarked) [2c, 2-{5-[5-(4-Chlorophenyl)-3-naphthalen-2-yl-4,5-dihydropyrazol-1-yl]-2,4-dioxothiazolidin-3-yl}-N-(4-methoxyphenyl)-acetamide]
- SI (SARS CoV Urbani): 0
- EC50 (SARS CoV Urbani): > 342 µM

Compound: COc1ccc(C2CC(c3ccc4ccccc4c3)=NN2C2SC(=O)N(CN3CCCCC3)C2=O)cc1 (centres unmarked) [3a, 5-[5-(4-Methoxyphenyl)-3-naphthalen-2-yl-4,5-dihydropyrazol-1-yl]-3-piperidin-1-ylmethylthiazolidine-2,4-dione]
- activity at 10 µM ([1]; read-out: Mean growth %): 101%
- activity at 10 µM ([1]; read-out: Range of growth %): 69.5 to 113%

Compound: COc1ccc(C2CC(c3ccc4ccccc4c3)=NN2C2SC(=O)N(CN3CCOCC3)C2=O)cc1 (centres unmarked) [3b, 5-[5-(4-Methoxyphenyl)-3-naphthalen-2-yl-4,5-dihydropyrazol-1-yl]-3-morpholin-4-ylmethylthiazolidine-2,4-dione]
- activity at 10 µM ([1]; read-out: Mean growth %): 99.5%
- activity at 10 µM ([1]; read-out: Range of growth %): 67.5 to 122%

Compound: COc1ccc(C2CC(c3ccc4ccccc4c3)=NN2C2SC(=O)N(CN3CCN(C(C)=O)CC3)C2=O)cc1 (centres unmarked) [3c, 3-(4-Acetylpiperazin-1-ylmethyl)-5-[5-(4-methoxyphenyl)-3-naphthalen-2-yl-4,5-dihydro-pyrazol-1-yl]-thiazolidine-2,4-dione]
- activity at 10 µM ([1]; read-out: Mean growth %): 101%
- activity at 10 µM ([1]; read-out: Range of growth %): 82.2 to 126%

Compound: COc1ccc(C2CC(c3ccc4ccccc4c3)=NN2C2SC(=O)N(CN3CCN(Cc4ccccc4)CC3)C2=O)cc1 (centres unmarked) [3d, 3-(4-Benzylpiperazin-1-ylmethyl)-5-[5-(4-methoxyphenyl)-3-naphthalen-2-yl-4,5-dihydropyrazol-1-yl]-thiazolidine-2,4-dione]
- activity at 10 µM ([1]; read-out: Mean growth %): 103%
- activity at 10 µM ([1]; read-out: Range of growth %): 74.5 to 127%

Compound: CCN1CCN(CN2C(=O)SC(N3N=C(c4ccc5ccccc5c4)CC3c3ccc(Cl)cc3)C2=O)CC1 (centres unmarked) [3e, 5-[5-(4-Chlorophenyl)-3-naphthalen-2-yl-4,5-dihydropyrazol-1-yl]-3-(4-ethylpiperazin-1-ylmethyl)-thiazolidine-2,4-dione]
- SI (SARS CoV Urbani): 0
- EC50 (SARS CoV Urbani): > 16.8 µM

Compound: CC(=O)N1CCN(CN2C(=O)SC(N3N=C(c4ccc5ccccc5c4)CC3c3ccc(Cl)cc3)C2=O)CC1 (centres unmarked) [3f, 3-(4-Acetylpiperazin-1-ylmethyl)-5-[5-(4-chlorophenyl)-3-naphthalen-2-yl-4,5-dihydropyrazol-1-yl]-thiazolidine-2,4-dione]
- anticancer activity in words [1]: did not show any activity
- activity at 10 µM ([1]; read-out: Mean growth %): 102%
- activity at 10 µM ([1]; read-out: Range of growth %): 76.4 to 131%

Compound: COc1ccc(C2CC(c3ccccc3)=NN2C(=O)/C=C2\SC(=O)NC2=O)cc1 (centres unmarked) [4a, 5-{2-[5-(4-Methoxyphenyl)-3-phenyl-4,5-dihydropyrazol-1-yl]-2-oxoethylidene}-thiazolidine-2,4-dione]
- anticancer activity in words [1]: moderately effective against few cell lines
- activity at 10 µM ([1]; read-out: Mean growth %): 96.6%
- activity at 10 µM ([1]; read-out: Range of growth %): 39.1 to 147%

Compound: COc1ccc(C2=NN(C(=O)/C=C3\SC(=O)NC3=O)C(c3ccccc3O)C2)cc1 (centres unmarked) [4d, 5-{2-[5-(2-Hydroxyphenyl)-3-(4-methoxyphenyl)-4,5-dihydropyrazol-1-yl]-2-oxoethylidene}-thiazolidine-2,4-dione]
- number of cell lines against which the compound was effective [1]: 12 cell lines
- activity at 10 µM ([1]; read-out: Mean growth %): 60.1%
- activity at 10 µM ([1]; read-out: Range of growth %): -27.3 to 160%
- GI50 ([4]; 48 h): 3.28 µM
- GI50 ([4]; read-out: GI50 values range): 2.12 to 4.58 µM
- TGI ([4]; 48 h): 25.31 µM
- GI50 [5]: 7.91 µM
- TGI [5]: 42.06 µM
- TGI (Colon cancer cell lines): 21.01 µM
- GI50 (Colon cancer cell lines): 5.73 µM
- TGI (CNS cancer cell lines): 24.10 µM
- GI50 (CNS cancer cell lines): 7.57 µM
- GI50 (Melanoma cell lines): 8.07 µM
- TGI (Melanoma cell lines): 28.21 µM
- GI50 [6]: 11.4 µM
- TGI [6]: 79.20 µM
- GI50 (Renal cancer cell lines): 8.13 µM
- TGI (Renal cancer cell lines): 44.04 µM
- TGI (Breast cancer cell lines): 47.30 µM
- GI50 (Breast cancer cell lines; Homo sapiens): 6.5 µM
- GI50 [7]: 7.02 µM

Compound: COc1ccc(C2CC(c3ccc4ccccc4c3)=NN2C(=O)/C=C2\SC(=O)NC2=O)cc1 (centres unmarked) [4e, 5-{2-[5-(4-Methoxyphenyl)-3-naphthalen-2-yl-4,5-dihydropyrazol-1-yl]-2-oxoethylidene}-thiazolidine-2,4-dione]
- anticancer activity in words [1]: did not show any activity
- activity at 10 µM ([1]; read-out: Mean growth %): 99.7%
- activity at 10 µM ([1]; read-out: Range of growth %): 78.7 to 132%

Compound: O=C1NC(=O)/C(=C/C(=O)N2N=C(c3ccc4ccccc4c3)CC2c2ccc(Cl)cc2)S1 (centres unmarked) [4f, 5-{2-[5-(4-Chlorophenyl)-3-naphthalen-2-yl-4,5-dihydropyrazol-1-yl]-2-oxoethylidene}-thiazolidine-2,4-dione]
- number of cell lines against which the compound was effective [1]: 18 cell lines
- activity at 10 µM ([1]; read-out: Mean growth %): 51%
- activity at 10 µM ([1]; read-out: Range of growth %): -5.27 to 109%
- GI50 ([4]; read-out: GI50 values range): 1.64 to 3.2 µM
- TGI ([4]; 48 h): 7.38 µM
- GI50 [5]: 3.52 µM
- TGI [5]: 61.59 µM
- TGI (Colon cancer cell lines): 63.20 µM
- GI50 (Colon cancer cell lines): 3.53 µM
- TGI (CNS cancer cell lines): 31.99 µM
- GI50 (CNS cancer cell lines): 4.09 µM
- GI50 (Melanoma cell lines): 4.08 µM
- TGI (Melanoma cell lines): 45.88 µM
- GI50 [6]: 9.79 µM
- TGI [6]: 79.83 µM
- GI50 (Renal cancer cell lines): 4.66 µM
- TGI (Renal cancer cell lines): 53.25 µM
- GI50 [8]: 4.61 µM
- TGI (Breast cancer cell lines): 15.85 µM
- GI50 [7]: 4.38 µM
- TGI (MOLT-4): 7.41 µM
- TGI (HS 578T): 8.26 µM

Compound: COc1ccc(NC(=O)CN2C(=O)S/C(=C\C(=O)N3N=C(c4ccc5ccccc5c4)CC3c3ccc(OC)cc3)C2=O)cc1 (centres unmarked) [5d, N-(4-Methoxyphenyl)-2-(5-{2-[5-(4-methoxyphenyl)-3-naphthalen-2-yl-4,5-dihydropyrazol-1-yl]-2-oxoethylidene}-2,4-dioxothiazolidin-3-yl)-acetamide]
- anticancer activity in words [1]: did not show any activity
- activity at 10 µM ([1]; read-out: Mean growth %): 98%
- activity at 10 µM ([1]; read-out: Range of growth %): 74.7 to 119%

Compound: NC(=O)c1ncn([C@@H]2O[C@H](CO)[C@@H](O)[C@H]2O)n1 [Ribavirin]
- activity of positive controls, in words [9]: active as expected
- CC50 (in vitro): > 348 µM

Compound: oseltamivir carboxylate [Oseltamirvir-carboxylate]
- EC50 [10, 12]: 19 µM
- SI ([10]; […]): >1.9
- EC50 [11, 12]: 3.06 µM
- SI ([11]; […]): >11
- EC50 [2]: 0.11 µM
- SI [2]: >326
- EC50 (Flu B Florida/4/2006; [12]): 3.52 µM
- SI (Flu B Florida/4/2006; […]): >10
- activity of positive controls, in words [9]: active as expected
- CC50 (uninfected cells): > 35.2 µM
